In brackets after ≈: the same amount, converted by molar mass.
Experiments:
[1] = system: HSC-2; test: Cytotoxicity against human HSC2 cells after 24 by MTT assay; assay type: functional; settings: read-out: LD50 (the source's name)
[2] = Cytotoxicity against human HGF cells after 24 by MTT assay; assay type: cell-based; settings: read-out: LD50 (the source's name)
Procedure, shortened: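 Primary human gingival fibroblasts from a healthy person's gingival biopsy, explant-cultured in α-MEM with 30% FBS and antibiotics, used at passages 5–7. Cells were seeded at 6×10^3 into 96-well plates for 24 h, PBS-washed, and exposed to compound for 24 h. Viability was read by MTT (0.2 mg/mL, 4 h), DMSO lysis and A540, giving LD50 in µg/mL.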

| SMILES | CC50 [1] [µg/mL] | CC50 [2] [µg/mL] |
| --- | --- | --- |
| C[C@@H]1CC[C@@]2(OC1)O[C@H]1C[C@H]3[C@@H]4CC=C5C[C@@H](O[C@@H]6O[C@H](CO)[C@H](O[C@@H]7O[C@H](CO)[C@@H](O)[C@H](O[C@@H]8OC[C@@H](O)[C@H](O)[C@H]8O)[C@H]7O[C@@H]7O[C@H](CO)[C@@H](O)[C@H](O[C@@H]8O[C@H](CO)[C@@H](O)[C@H](O)[C@H]8O)[C@H]7O)[C@H](O)[C@H]6O)[C@H](O)C[C@]5(C)[C@H]4CC[C@]3(C)[C@@]1(O)[C@@H]2C | 5.5 (≈ 4.48 µM) | 34 (≈ 27.7 µM) |
| C[C@@H]1CC[C@@]2(OC1)O[C@H]1C[C@H]3[C@@H]4CC=C5C[C@@H](O[C@@H]6O[C@H](CO)[C@H](O[C@@H]7O[C@H](CO)[C@@H](O)[C@H](O[C@@H]8OC[C@@H](O)[C@H](O)[C@H]8O)[C@H]7O[C@@H]7O[C@H](CO)[C@@H](O)[C@H](O[C@@H]8O[C@H](CO)[C@@H](O)[C@H](O)[C@H]8O)[C@H]7O)[C@H](O)[C@H]6O)[C@H](O)C[C@]5(C)[C@H]4CC[C@]3(C)[C@H]1[C@@H]2C | 2.7 (≈ 2.23 µM) | 31 (≈ 25.6 µM) |
| C[C@@H]1CC[C@@]2(OC1)O[C@H]1C[C@H]3[C@@H]4CC=C5C[C@@H](O[C@@H]6O[C@H](CO)[C@H](O[C@@H]7O[C@H](CO)[C@@H](O)[C@H](O[C@@H]8OC[C@@H](O)[C@H](O)[C@H]8O)[C@H]7O[C@@H]7O[C@H](CO)[C@@H](O)[C@H](O)[C@H]7O)[C@H](O)[C@H]6O)[C@H](O)C[C@]5(C)[C@H]4CC[C@]3(C)[C@H]1[C@@H]2C | 12 (≈ 11.4 µM) | 37 (≈ 35.3 µM) |
| C[C@@H]1O[C@@H](OC[C@H]2O[C@@H](Oc3c(-c4ccc(O)cc4)oc4cc(O)cc(O)c4c3=O)[C@H](O[C@@H]3OC[C@@H](O)[C@H](O)[C@H]3O)[C@@H](O)[C@@H]2O)[C@H](O)[C@H](O)[C@H]1O [CAMELLIASIDE B] | > 400 | > 400 |
| C[C@@H]1CC[C@@]2(OC1)O[C@H]1C[C@H]3[C@@H]4CC=C5C[C@@H](O[C@@H]6O[C@H](CO)[C@@H](O[C@@H]7O[C@@H](C)[C@H](O[C@@H]8O[C@@H](C)[C@H](O)[C@@H](O)[C@H]8O)[C@@H](O)[C@H]7O)[C@H](O)[C@H]6O[C@@H]6O[C@@H](C)[C@H](O)[C@@H](O)[C@H]6O)[C@H](O)C[C@]5(C)[C@H]4CC[C@]3(C)[C@H]1[C@@H]2C | 5.5 (≈ 5.33 µM) | 9.1 (≈ 8.82 µM) |
| C[C@@H]1CC[C@@]2(OC1)O[C@H]1C[C@H]3[C@@H]4CC=C5C[C@@H](O[C@@H]6O[C@H](CO)[C@@H](O[C@@H]7O[C@@H](C)[C@H](O[C@@H]8O[C@@H](C)[C@H](O)[C@@H](O)[C@H]8O)[C@@H](O)[C@H]7O)[C@H](O)[C@H]6O[C@@H]6O[C@@H](C)[C@H](O)[C@@H](O)[C@H]6O)CC[C@]5(C)[C@H]4CC[C@]3(C)[C@H]1[C@@H]2C [PENNOGENIN RAHAMNOSYL CHACOTRIOSIDE] | 2 (≈ 1.97 µM) | 2.8 (≈ 2.76 µM) |
| C[C@@H]1CC[C@@]2(OC1)O[C@H]1[C@@H](O)[C@H]3[C@@H]4CC=C5C[C@@H](O[C@@H]6O[C@H](CO)[C@H](O[C@@H]7O[C@H](CO)[C@@H](O)[C@H](O[C@@H]8OC[C@@H](O)[C@H](O)[C@H]8O)[C@H]7O[C@@H]7O[C@H](CO)[C@@H](O)[C@H](O[C@@H]8O[C@H](CO)[C@@H](O)[C@H](O)[C@H]8O)[C@H]7O)[C@H](O)[C@H]6O)[C@H](O)C[C@]5(C)[C@H]4CC[C@]3(C)[C@H]1[C@@H]2C | 4.4 (≈ 3.59 µM) | 22 (≈ 17.9 µM) |
| C[C@@H]1CC[C@@]2(OC1)O[C@H]1C[C@H]3[C@@H]4CC=C5C[C@@H](O[C@@H]6O[C@H](CO)[C@H](O[C@@H]7O[C@H](CO)[C@@H](O)[C@H](O[C@@H]8OC[C@@H](O)[C@H](O)[C@H]8O)[C@H]7O[C@@H]7O[C@H](CO)[C@@H](O)[C@H](O)[C@H]7O)[C@H](O)[C@H]6O)[C@H](O)C[C@]5(C)[C@H]4CC[C@]3(C)[C@@]1(O)[C@@H]2C | 13 (≈ 12.2 µM) | 58 (≈ 54.5 µM) |

— ChEMBL document CHEMBL1150216, “Flavonol glycosides and steroidal saponins from the leaves of Cestrum nocturnum and their cytotoxicity” (J Nat Prod, 2001)
